Data reported in PubChem BioAssay AID449761 (Broad Institute, 2010).
Records with an inconclusive call do not appear. Activity calls are given as the source filed them.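 How the source made its calls: active means compounds raising caspase signal with fitted AC50 no more than tenfold above the top tested dose; inconclusive means flat curve at 30 to 70% activity, or unusable fit; inactive means the rest.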

Tested on: MEF WT non-primed, caspase-Glo luminescence, 3 h
Experiment: caspase activation in non-primed cells, dose response, counter-screen for Bcl2-A1 inhibitor project, cell-based, caspase-Glo luminescence, 3 h (AID 449761)
Summary of the method: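 Technique: CaspaseGlo luminescence | Material: Non-primed wild-type MEF cells | Quantity: 2500 cells/well | Times: 3 h compound at 37 °C, 1 h detection at room temperature | Dosing: 100 nL compound added per well by pin transfer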

## CC(C)c1cccc(-c2ccc3c(c2)S(=O)(=O)c2cccc(C(=O)NCc4ccccc4Cl)c2C3=O)c1
  AC50: > 35 µM (inactive)

## COc1cc(-c2cc(-c3ccccc3)nc(SCC(=O)Nc3nccs3)c2C#N)cc(OC)c1OC
  AC50: > 35 µM (inactive)

## CCOc1cc(/C=C\[N+](=O)[O-])ccc1OCC(=O)Nc1ccccc1C
  AC50: 5.27 µM

## Nc1nc(F)nc2c1ncn2[C@@H]1O[C@H](CO)[C@@H](O)[C@H]1O
  AC50: > 35 µM (inactive)

## O=[N+]([O-])/C=C/c1cn(Cc2ccc(Cl)cc2)c2ccccc12
  AC50: 18.4 µM

## Clc1ccccc1CN(Cc1ccccc1)c1ncnc2nc[nH]c12
  AC50: > 35 µM (inactive)

## COC(=O)c1ccc2c(c1)C(C)(C)C(/C=C/c1ccc(O)cc1)=[N+]2C
  AC50: 14.2 µM

## COc1ccc2c(c1)CCc1c(C(=O)Nc3cc(C)n(Cc4ccc(Cl)cc4)n3)noc1-2
  AC50: 14.2 µM

## CCS(=O)(=O)c1ncc(Cl)c(C(=O)Nc2ccccc2OC)n1
  AC50: > 35 µM (inactive)

## Cc1cc(C)cc(Cn2ncc(Cl)c(Cl)c2=O)c1
  AC50: > 35 µM (inactive)

## Cc1ccc(C)c(NC(=S)NC(NC(=O)Cc2cccc3ccccc23)C(Cl)(Cl)Cl)c1 (stereo unspecified)
  AC50: 12 µM

## C#CC(=O)N(c1cc(OC)ccc1OC)C(C(=O)NC1CCCC1)c1cccs1 (stereo unspecified)
  AC50: > 35 µM (inactive)

## COc1ccc(OC)c2sc(N(CCCN(C)C)C(=O)c3ccc(S(=O)(=O)N4CCc5ccccc5C4)cc3)nc12
  AC50: > 35 µM (inactive)

## CCOc1cc(/C=C2/C(=N)N3C=CSC3=NC2=O)ccc1OCCCOc1ccccc1C
  AC50: 8.09 µM

## Cc1ccc(Sc2c([N+](=O)[O-])c(=O)n(C)c3ccccc23)cc1
  AC50: > 35 µM (inactive)

## Cc1nn(-c2ccccc2)c(Cl)c1CN(C(=O)CCl)c1ccc(Cl)cc1
  AC50: 24.6 µM
